Experimental data published in PMC2630402 (Journal of medicinal chemistry, 2008).
Read-outs that look alike come from different tables or passages of the source.

Key:
[1] = tested on: αvβ6-positive (DX3puroβ6) tumor; conditions: DX3puroβ6 xenograft, 1 hour after injection, n = 3/tracer; data for 1 taken from ref 8; cited from earlier work
[2] = tested on: αvβ6-positive (DX3puroβ6) tumor; assay: Biodistribution in mice bearing paired αvβ6-positive; format: in vivo, male athymic nude mice; conditions: for uptake in the αvβ6-positive tumor: DX3puroβ6 xenograft, 1 hour after injection; for uptake in the αvβ6-positive tumor / level of activity in the urine: n = 3/tracer; for level of activity in the urine: male athymic nude mice
Summary of the method: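 Test compounds were 18F-labeled αvβ6-targeting peptides carrying different prosthetic groups. Radioactivity in healthy tissues and in both tumors was measured 1 h after injection and expressed as % ID/g, the percent of injected radioactive dose per gram of tissue. There were 3 mice per tracer.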

## [^18F]FBA-A20FDMV2 [compound 1]
[1]
  uptake in the αvβ6-positive tumor: 0.66 ± 0.09 % ID/g

## [^18F]FC5-A20FDMV2 [compound 3]
[2]
  uptake in the αvβ6-positive tumor: 1.01±0.09 % ID/g
[2]; biodistribution, 1 h p.i., compared with 1 and 2
  levels of radioactivity in the kidneys and the liver: moderately increased
[2]; biodistribution, 1 h p.i.
  level of activity in the urine: 501 ± 332 % ID/g

## [^18F]FPA-A20FDMV2 [compound 2]
[2]
  uptake in the αvβ6-positive tumor: 1.18 ± 0.28 % ID/g
[2]; biodistribution, 1 h p.i.
  level of activity in the urine: 311 ± 133 % ID/g
